According to ChEMBL document CHEMBL3593206, “SAR Studies of Exosite-Binding Substrate-Selective Inhibitors of A Disintegrin And Metalloprotease 17 (ADAM17) and Application as Selective in Vitro Probes” (J Med Chem, 2015):

Legend:
[1] = target: T1, Disintegrin and metalloproteinase domain-containing protein 10 (Homo sapiens, UniProt O14672); experiment: Inhibition of ADAM10 (unknown origin) preincubated for 30 mins followed by substrate addition measured every 30 mins for 2 hrs by fluorescence assay
T1 sequence (O14672 whole entry): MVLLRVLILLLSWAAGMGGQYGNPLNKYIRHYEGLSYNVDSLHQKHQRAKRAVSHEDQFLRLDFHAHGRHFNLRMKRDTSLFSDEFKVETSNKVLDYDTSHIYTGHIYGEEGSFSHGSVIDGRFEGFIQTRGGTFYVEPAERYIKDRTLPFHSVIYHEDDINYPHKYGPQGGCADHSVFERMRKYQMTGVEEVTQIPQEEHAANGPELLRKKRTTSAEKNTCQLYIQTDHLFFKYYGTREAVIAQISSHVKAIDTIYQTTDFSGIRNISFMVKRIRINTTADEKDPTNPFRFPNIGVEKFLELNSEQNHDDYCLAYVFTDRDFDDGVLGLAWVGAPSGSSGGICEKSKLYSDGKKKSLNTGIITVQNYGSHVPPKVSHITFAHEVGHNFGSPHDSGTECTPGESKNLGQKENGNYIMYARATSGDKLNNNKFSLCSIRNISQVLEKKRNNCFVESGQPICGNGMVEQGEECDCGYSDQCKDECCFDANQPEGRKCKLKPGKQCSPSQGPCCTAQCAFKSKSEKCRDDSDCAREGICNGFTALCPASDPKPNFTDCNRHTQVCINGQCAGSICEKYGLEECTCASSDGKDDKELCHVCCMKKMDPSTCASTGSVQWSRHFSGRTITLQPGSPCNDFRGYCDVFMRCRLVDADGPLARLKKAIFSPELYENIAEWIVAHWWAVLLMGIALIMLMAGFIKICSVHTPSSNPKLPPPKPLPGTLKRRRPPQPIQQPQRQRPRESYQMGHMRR
Summary of the method: (§1)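 Enzyme at 30 nM (3× solution) in 10 mM Hepes, 0.001% Brij-35, pH 7.5. Inhibitor series of 10 points, 1:3, from 300 μM, preincubated 30 min at RT. Glycosylated substrate added from a 30 μM 3× solution. Fluorescence (ex 360/em 460 nm) read every 30 min for 2 h. Inhibition taken from hydrolysis rates against substrate-only and substrate-plus-enzyme wells.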

[2] = target: T2, Disintegrin and metalloproteinase domain-containing protein 17 (Homo sapiens, UniProt P78536); experiment: Inhibition of ADAM17 (unknown origin) preincubated for 30 mins followed by substrate addition measured every 30 mins for 2 hrs by fluorescence assay; summary of the method: as §1
Neutrophil collagenase [3] = target: T3, Neutrophil collagenase (Homo sapiens, UniProt P22894); experiment: Inhibition of MMP8 (unknown origin) using Mca-KLPGL-Dnp-AR as substrate preincubated for 30 mins followed by substrate addition measured after 1 hr by fluorescence assay
Summary of the method: (§2)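 Inhibitor as 10-point 1:3 dilutions from 300 μM, 30 min at RT. Substrate added from a 30 μM 3× solution. Single fluorescence read (ex 324/em 393 nm) after 1 h at RT.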
Target sequence in this assay (P22894 whole entry): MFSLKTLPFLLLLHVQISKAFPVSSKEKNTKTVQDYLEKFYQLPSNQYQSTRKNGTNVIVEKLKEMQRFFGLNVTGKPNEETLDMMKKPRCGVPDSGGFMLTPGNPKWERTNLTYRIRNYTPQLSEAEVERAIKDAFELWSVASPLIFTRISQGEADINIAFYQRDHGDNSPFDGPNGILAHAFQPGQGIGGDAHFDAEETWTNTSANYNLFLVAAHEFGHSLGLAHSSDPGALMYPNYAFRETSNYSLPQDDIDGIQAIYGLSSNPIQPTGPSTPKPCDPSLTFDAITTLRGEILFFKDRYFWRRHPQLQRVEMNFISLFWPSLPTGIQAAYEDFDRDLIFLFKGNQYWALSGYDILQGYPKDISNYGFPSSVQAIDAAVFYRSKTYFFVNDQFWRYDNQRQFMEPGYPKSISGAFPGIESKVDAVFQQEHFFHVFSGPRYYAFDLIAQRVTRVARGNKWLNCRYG

[4] = target: T4, Matrix metalloproteinase-14 (Homo sapiens, UniProt P50281); experiment: Inhibition of MMP14 (unknown origin) using Mca-KLPGL-Dnp-AR as substrate preincubated for 30 mins followed by substrate addition measured after 1 hr by fluorescence assay; summary of the method: as §2
Neutrophil collagenase [5] = target: T3, Neutrophil collagenase; experiment: Inhibition of MMP8 (unknown origin) using Mca-KLPGL-Dnp-AR as substrate at 100 uM preincubated for 30 mins followed by substrate addition measured after 1 hr by fluorescence assay relative to control; summary of the method: as §2
Target sequence in this assay (P22894 101-467 limits assumed): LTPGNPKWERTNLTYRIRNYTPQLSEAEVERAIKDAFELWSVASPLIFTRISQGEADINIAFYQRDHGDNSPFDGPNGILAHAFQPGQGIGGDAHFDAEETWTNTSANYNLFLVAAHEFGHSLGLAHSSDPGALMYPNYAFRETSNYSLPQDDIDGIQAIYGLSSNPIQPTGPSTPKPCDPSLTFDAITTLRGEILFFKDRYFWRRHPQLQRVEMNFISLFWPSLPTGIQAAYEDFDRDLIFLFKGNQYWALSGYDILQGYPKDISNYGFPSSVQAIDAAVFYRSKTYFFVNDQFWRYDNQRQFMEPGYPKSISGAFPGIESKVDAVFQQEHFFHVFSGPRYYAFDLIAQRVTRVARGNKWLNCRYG

[6] = target: T4, Matrix metalloproteinase-14; experiment: Inhibition of MMP14 (unknown origin) using Mca-KLPGL-Dnp-AR as substrate at 100 uM preincubated for 30 mins followed by substrate addition measured after 1 hr by fluorescence assay relative to control
[7] = target: T2, Disintegrin and metalloproteinase domain-containing protein 17; experiment: Inhibition of ADAM17 (unknown origin) at 100 uM preincubated for 30 mins followed by substrate addition measured every 30 mins for 2 hrs by fluorescence assay relative to control; summary of the method: as §1
[8] = Cytotoxicity against CHOK1 cells assessed as inhibition of cell viability up to 33 uM after 72 hrs by CellTiter-Glo assay; type: cell-based, Cricetulus griseus; details: chinese hamster, cho-k1, 72 h
[9] = target: T2, Disintegrin and metalloproteinase domain-containing protein 17; experiment: Inhibition of ADAM17 in human THP1 cells assessed as inhibition of LPS-stimulated TNFalpha cleavage at 25 uM after 1 hr by AlphaScreen assay relative to control; type: cell-based; details: THP-1
Summary of the method: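 THP-1 cells grown in RPMI 1640 with 10% FBS and 0.05 mM 2-mercaptoethanol; 3000 cells per well. Compound given in 3% DMSO for 1 h, then LPS added (1 μg/mL final) and cells incubated overnight at 37 °C. TNFα detected by AlphaScreen using anti-TNFα acceptor beads and streptavidin donor beads, each step 1 h in the dark at RT.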

[10] = target: T2, Disintegrin and metalloproteinase domain-containing protein 17; experiment: Inhibition of ADAM17 in HTSMC assessed as inhibition of LPS-stimulated IL-8 shedding at 10 uM preincubated for 30 mins followed by LPS challenge measured after 4 to 24 hrs by ELISA
Summary of the method: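 HTSMCs stimulated with LPS for IL-8 release; compounds at 10 μM. Mean ± SEM, n = 3 from three independent experiments; one-way ANOVA with Dunnett post hoc test.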

[11] = target: T5, Disintegrin and metalloproteinase domain-containing protein 10 (Homo sapiens) (UniProt O14672); experiment: Inhibition of ADAM10 in HTSMC assessed as inhibition of PMA-stimulated release of CXCL16 at 10 uM preincubated for 30 mins followed by PMA challenge measured after 4 to 24 hrs by ELISA
T5 sequence (whole entry): T1 sequence (O14672 whole entry)

[12] = target: T2, Disintegrin and metalloproteinase domain-containing protein 17; experiment: Inhibition of ADAM17 in human HT1080 cells assessed as inhibition of PMA-stimulated PTK7 L622D mutant shedding at 25 to 100 uM after 16 hrs by Western blot analysis; type: cell-based; details: HT-1080
Summary of the method: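 PTK7 shedding tested at 25, 50 and 100 μM in PMA-stimulated cells. HT1080 fibrosarcoma cells carried the L622D PTK7 mutant uncleavable by MT1-MMP; SW480 colorectal cells expressed wild-type PTK7 endogenously. Soluble PTK7 was detected.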

[13] = target: T2, Disintegrin and metalloproteinase domain-containing protein 17; experiment: Inhibition of ADAM17 in human A549 cells assessed as inhibition of PMA-stimulated heregulin shedding at 40 uM incubated for 1 hr followed by PMA stimulation measured after 1 hr; type: cell-based
Summary of the method: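 Heregulin shedding in A549 cells, with all compounds tested at 40 μM.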

[14] = target: T5, Disintegrin and metalloproteinase domain-containing protein 10 (Homo sapiens); experiment: Inhibition of ADAM10 in human A549 cells assessed as inhibition of betacellulin shedding at 40 uM after 1 hr by ELISA; type: cell-based
Summary of the method: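 A549 cells were tested for betacellulin shedding at 40 μM, with Marimastat at 10 μM as control.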

[15] = target: T2, Disintegrin and metalloproteinase domain-containing protein 17; experiment: Inhibition of ADAM17 in human A549 cells assessed as effect on PMA-stimulated TGFalpha shedding up to 100 uM preincubated for 1 hr followed by PMA stimulation measured after 1 hr by ELISA; type: cell-based
Summary of the method: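 TGFα shedding from PMA-treated A549 cells tested up to 100 μM. Marimastat at 10 μM served as control, with a non-PMA-treated control included; soluble TGFα measured in the supernatant.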

[16] = target: T5, Disintegrin and metalloproteinase domain-containing protein 10 (Homo sapiens); experiment: Inhibition of ADAM10 in HTSMC assessed as inhibition of constitutive release of fractalkine/CX3CL1 at 10 uM preincubated for 30 mins measured after 4 to 24 hrs by ELISA

T2 sequence (P78536 whole entry, the tested form may be a part): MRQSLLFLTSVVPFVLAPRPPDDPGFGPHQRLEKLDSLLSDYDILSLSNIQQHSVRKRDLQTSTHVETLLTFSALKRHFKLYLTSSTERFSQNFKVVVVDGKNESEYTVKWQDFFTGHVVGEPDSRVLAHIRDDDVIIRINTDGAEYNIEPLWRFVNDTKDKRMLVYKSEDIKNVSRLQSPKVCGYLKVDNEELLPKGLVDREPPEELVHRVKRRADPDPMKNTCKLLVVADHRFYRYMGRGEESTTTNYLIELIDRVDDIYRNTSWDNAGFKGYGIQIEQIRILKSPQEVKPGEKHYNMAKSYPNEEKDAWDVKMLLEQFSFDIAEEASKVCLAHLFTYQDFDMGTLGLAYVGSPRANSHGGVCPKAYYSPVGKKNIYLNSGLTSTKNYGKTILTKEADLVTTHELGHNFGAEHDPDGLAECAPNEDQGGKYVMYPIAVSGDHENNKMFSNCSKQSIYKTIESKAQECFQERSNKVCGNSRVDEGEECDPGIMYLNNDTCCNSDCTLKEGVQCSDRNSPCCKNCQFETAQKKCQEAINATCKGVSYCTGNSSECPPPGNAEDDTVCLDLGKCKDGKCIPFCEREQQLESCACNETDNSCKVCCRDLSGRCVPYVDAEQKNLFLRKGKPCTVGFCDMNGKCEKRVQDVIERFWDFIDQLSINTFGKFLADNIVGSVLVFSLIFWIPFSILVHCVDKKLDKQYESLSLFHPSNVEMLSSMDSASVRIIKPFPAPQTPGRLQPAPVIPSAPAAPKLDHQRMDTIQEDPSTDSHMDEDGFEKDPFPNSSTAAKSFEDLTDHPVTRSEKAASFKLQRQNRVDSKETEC

| IC50 [1] | IC50 [2] | IC50 (Neutrophil collagenase [3]) | IC50 [4] | inhibition (Neutrophil collagenase [5]) | inhibition [6] | inhibition [7] | inhibition [9] | inhibition [10] | inhibition [11] | inhibition [12] | inhibition [13] | inhibition [14] | inhibition [15] | inhibition [16] | SMILES | Activity [8] |
| --- | --- | --- | --- | --- | --- | --- | --- | --- | --- | --- | --- | --- | --- | --- | --- | --- |
| > 100 µM | 5.7 µM | > 100 µM | > 100 µM | 0% | 0% | 100% | 57% | 62% | 0% | 0% | 0% | 0% | 0% | 0% | CCCC[C@H]1CN([C@@H](Cc2ccc(O)cc2)CN2CCC[C@H]2CN2C(=O)C(=O)NC[C@H]2Cc2ccc3ccccc3c2)C(=O)C(=O)N1CCC12CC3CC(CC(C3)C1)C2 | Non-toxic |
| > 100 µM | 5.4 µM | > 100 µM | > 100 µM | 28% | 27% | 100% | 36% | 18% | 0% | 0% | 0% | 0% | 0% | 0% | O=C1NC[C@H](Cc2ccccc2)N(C[C@@H]2CCCN2C[C@@H](CC2CCCCC2)N2C[C@H](Cc3ccc(O)cc3)N(CCc3ccccc3)C(=O)C2=O)C1=O | Non-toxic |
| > 100 µM | 4.2 µM | > 100 µM | > 100 µM | 13% | 25% | 95% | 43% | 36% | 0% | 25% | 100% | 0% | 0% | 0% | O=C1NC[C@@H](Cc2ccc(O)cc2)N(C[C@@H]2CCCN2C[C@@H](Cc2ccc3ccccc3c2)N2CC(Cc3ccc(O)cc3)N(CCC34CC5CC(CC(C5)C3)C4)C(=O)C2=O)C1=O (single isomer, unassigned) | Non-toxic |
